Reference: ChEMBL document CHEMBL1137438, “Small conformationally restricted piperidine N-arylsulfonamides as orally active gamma-secretase inhibitors” (Bioorg Med Chem Lett, 2007)

Columns and labels:
[1] = AUC in rat at 10 mg/kg, po after 0 to 6 hrs; format: ADME, organism-based; parameters: time < 6 hr, dose 10 mg/kg, route oral; settings: plasma
Mus musculus [2] = assay: Plasma A-beta-40 level in Tg CRND8 mouse at 30 mg/kg, sc after 3 hrs; format: functional; settings: route subcutaneous
Method in brief: (§1)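 Tg CRND8 transgenic mice, acute single dose of 30 mpk, oral or sub-cutaneous. Plasma Aβ40 measured 3 h after dosing and expressed as % reduction.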

Mus musculus [3] = assay: Plasma A-beta-40 level in Tg CRND8 mouse at 30 mg/kg, po after 3 hrs; format: functional; method in brief: as §1

Row | SMILES | AUC at 6 h [1] | Activity (Mus musculus [2]) | Activity (Mus musculus [3])
1 | CC[C@@H]1CCC[C@H](C2(OC(=O)N3CCC(N4CCCCC4)CC3)CC2)N1S(=O)(=O)c1cc(F)cc(F)c1 (racemic) | 296 ng·h/mL | – | –
2 | CC[C@@H]1CCC[C@H](C2(OC(=O)N3CCC(CCO)(OC)CC3)CC2)N1S(=O)(=O)c1ccc(Cl)cc1 (racemic) | 81 ng·h/mL | – | –
3 | CC[C@@H]1CCC[C@H](C2(OC(=O)N3CCN(CCO)[C@@H](C)C3)CC2)N1S(=O)(=O)c1ccc(Cl)cc1 (racemic) | 1870 ng·h/mL | – | –
4 | CC[C@@H]1CCC[C@H](C2(OC(=O)N3CCN(C(C)(C)CO)CC3)CC2)N1S(=O)(=O)c1ccc(F)cc1 (racemic) | 405 ng·h/mL | 59% | –
5 | CC[C@@H]1CCC[C@H](C2(OC(=O)N3CCN(CCO)C[C@@H]3C)CC2)N1S(=O)(=O)c1ccc(Cl)cc1 (racemic) | 3410 ng·h/mL | – | –
6 | CC[C@@H]1CCC[C@H](C2(OC(=O)N3CCN(C(C)(C)CO)CC3)CC2)N1S(=O)(=O)c1ccc(Cl)cc1 (racemic) | 892 ng·h/mL | 91% | 96%

Now from value to compound, other results behind:

Row | AUC at 6 h [1] | SMILES | Activity (Mus musculus [2]) | Activity (Mus musculus [3])
7 | 1780 ng·h/mL | CC[C@@H]1CCC[C@H](C2(OC(=O)N3CC4CCC(C3)N4CCO)CC2)N1S(=O)(=O)c1ccc(F)cc1 (mixture of isomers) | – | –
8 | 1330 ng·h/mL | CC[C@@H]1CCC[C@H](C2(OC(=O)N3CC4CCC(C3)N4CCO)CC2)N1S(=O)(=O)c1ccc(F)c(F)c1 (mixture of isomers) | – | –
9 | 939 ng·h/mL | CC[C@@H]1CCC[C@H](C2(OC(=O)N3CC4CCC(C3)N4CCO)CC2)N1S(=O)(=O)c1ccc(Cl)cc1 (mixture of isomers) | 85% | –
